Legend:
[1] = target: T1, G9a (Homo sapiens, UniProt Q96KQ7); experiment: Western blot of G9a protein levels in cancer cells; type: cell-based
T1 sequence (Q96KQ7 1-1210): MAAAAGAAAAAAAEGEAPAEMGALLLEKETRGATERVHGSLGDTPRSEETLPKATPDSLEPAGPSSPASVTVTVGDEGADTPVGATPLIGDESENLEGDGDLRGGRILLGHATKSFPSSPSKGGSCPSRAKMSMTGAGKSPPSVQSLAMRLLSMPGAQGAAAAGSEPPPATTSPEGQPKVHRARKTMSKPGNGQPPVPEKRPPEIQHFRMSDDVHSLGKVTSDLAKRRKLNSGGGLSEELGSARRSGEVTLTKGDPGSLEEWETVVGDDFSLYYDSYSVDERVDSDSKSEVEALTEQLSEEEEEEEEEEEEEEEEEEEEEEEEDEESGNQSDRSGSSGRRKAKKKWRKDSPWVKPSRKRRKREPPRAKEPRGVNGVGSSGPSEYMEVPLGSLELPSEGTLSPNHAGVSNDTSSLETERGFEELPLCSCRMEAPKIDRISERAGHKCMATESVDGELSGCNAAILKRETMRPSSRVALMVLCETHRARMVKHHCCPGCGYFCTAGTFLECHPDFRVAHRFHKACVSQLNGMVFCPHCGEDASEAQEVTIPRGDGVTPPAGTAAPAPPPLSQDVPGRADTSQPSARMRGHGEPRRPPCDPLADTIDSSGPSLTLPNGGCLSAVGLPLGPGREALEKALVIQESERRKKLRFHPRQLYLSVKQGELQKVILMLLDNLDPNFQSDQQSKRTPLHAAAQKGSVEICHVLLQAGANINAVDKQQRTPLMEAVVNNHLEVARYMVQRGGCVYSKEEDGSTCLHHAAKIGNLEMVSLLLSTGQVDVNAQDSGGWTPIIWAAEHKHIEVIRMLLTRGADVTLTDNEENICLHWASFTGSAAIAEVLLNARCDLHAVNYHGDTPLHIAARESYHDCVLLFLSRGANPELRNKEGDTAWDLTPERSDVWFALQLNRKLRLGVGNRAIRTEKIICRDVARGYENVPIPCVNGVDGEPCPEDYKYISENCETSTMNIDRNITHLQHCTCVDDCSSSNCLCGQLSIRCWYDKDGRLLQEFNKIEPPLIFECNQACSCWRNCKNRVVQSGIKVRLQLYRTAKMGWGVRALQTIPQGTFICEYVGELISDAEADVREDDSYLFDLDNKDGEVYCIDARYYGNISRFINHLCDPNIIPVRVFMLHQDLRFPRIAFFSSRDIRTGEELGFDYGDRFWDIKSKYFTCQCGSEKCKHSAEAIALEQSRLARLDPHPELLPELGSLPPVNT
In short: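 Cells (22Rv1, K562, H1299) were treated for 24 h at the indicated concentrations; 22Rv1 time courses were run at 3 μM. Cells were lysed in RIPA with protease inhibitors, and 10–30 μg of protein was resolved by SDS-PAGE and transferred to PVDF. Blots were probed overnight at 4 °C, with vinculin/β-actin as loading controls. Band intensity was normalised to DMSO, with n = 2 independent experiments (mean ± SD).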

[2] = target: T1, G9a; experiment: G9a radioactive methyltransferase assay; type: biochemical; conditions: indicated concentrations, duplicate (Figure 4B)
In short: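 Enzyme activity was measured with a radioisotope-based MT HotSpot methyltransferase assay run by a contract laboratory. Test compounds were run at the indicated concentrations, in duplicate. Data are mean ± SD of the two duplicate experiments.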

[3] = target: T2, PRMT7 (Homo sapiens, UniProt Q9NVM4); experiment: Western blot of PRMT7 protein level in 22Rv1 cells; type: cell-based; conditions: indicated concentration, 24 h, WB
T2 sequence (Q9NVM4 1-692): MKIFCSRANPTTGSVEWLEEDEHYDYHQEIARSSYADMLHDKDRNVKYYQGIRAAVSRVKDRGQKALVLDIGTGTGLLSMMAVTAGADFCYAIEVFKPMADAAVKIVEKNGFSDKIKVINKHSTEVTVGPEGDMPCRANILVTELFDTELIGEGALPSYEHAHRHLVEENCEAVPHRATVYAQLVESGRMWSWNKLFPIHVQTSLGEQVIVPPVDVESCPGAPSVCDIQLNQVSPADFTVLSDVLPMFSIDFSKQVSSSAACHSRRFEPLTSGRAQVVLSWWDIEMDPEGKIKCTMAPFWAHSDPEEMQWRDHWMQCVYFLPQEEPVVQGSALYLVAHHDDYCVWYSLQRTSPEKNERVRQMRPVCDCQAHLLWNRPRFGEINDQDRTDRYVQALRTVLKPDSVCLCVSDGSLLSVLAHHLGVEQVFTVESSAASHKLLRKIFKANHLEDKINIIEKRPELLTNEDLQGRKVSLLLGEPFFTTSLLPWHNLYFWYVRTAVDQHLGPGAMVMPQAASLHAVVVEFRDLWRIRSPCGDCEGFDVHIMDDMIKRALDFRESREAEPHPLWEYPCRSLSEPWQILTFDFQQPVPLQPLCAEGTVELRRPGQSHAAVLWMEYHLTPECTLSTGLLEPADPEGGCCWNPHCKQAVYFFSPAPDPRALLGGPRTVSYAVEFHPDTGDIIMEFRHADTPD
In short: (§1)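 22Rv1 cells were treated with the test compound at the indicated concentrations for 24 h. Cells were lysed in RIPA containing protease inhibitor cocktail, and protein was resolved by SDS-PAGE and transferred to PVDF. Primary antibody was applied overnight at 4 °C, with β-actin as loading control. Blots are representative of two independent experiments.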

[4] = target: T3, SET7/9 (Homo sapiens, UniProt Q8WTS6); experiment: Western blot of SET7/9 protein level in 22Rv1 cells; type: cell-based; conditions: indicated concentration, 24 h, WB
T3 sequence (Q8WTS6 1-366): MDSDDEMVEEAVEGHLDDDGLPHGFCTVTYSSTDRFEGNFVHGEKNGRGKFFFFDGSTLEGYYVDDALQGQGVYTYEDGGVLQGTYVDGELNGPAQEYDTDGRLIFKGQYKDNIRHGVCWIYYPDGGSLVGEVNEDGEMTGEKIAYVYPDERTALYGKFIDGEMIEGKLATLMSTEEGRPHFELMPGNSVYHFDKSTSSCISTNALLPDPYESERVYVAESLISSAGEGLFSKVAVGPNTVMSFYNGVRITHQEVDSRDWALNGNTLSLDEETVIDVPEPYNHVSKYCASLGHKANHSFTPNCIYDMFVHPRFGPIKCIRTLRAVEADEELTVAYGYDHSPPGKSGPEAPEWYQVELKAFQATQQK
In short: as §1

[5] = system: GLP mRNA; experiment: RT-qPCR of GLP mRNA in H1299 cells; type: cell-based; conditions: 3 μM, 24 h, normalized to DMSO
In short: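 H1299 cells were treated with DMSO or test compound at 3 μM for 24 h. Total RNA was extracted and reverse-transcribed to cDNA. qPCR used gene-specific primers for G9a and GLP, and a GAPDH primer set was included.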

SMILES: COc1cc2c(NC3CCN(CCCC(=O)NCCCCCCCCCCCC(=O)N[C@H](C(=O)N4C[C@H](O)C[C@H]4C(=O)NCc4ccc(-c5scnc5C)cc4)C(C)(C)C)CC3)nc(N3CCC(F)(F)CC3)nc2cc1OCCCN1CCCC1 [Compound 10, (2S,4R)-1-((S)-2-(12-(4-(4-((2-(4,4-difluoropiperidin-1-yl)-6-methoxy-7-(3-(pyrrolidin-1-yl)propoxy)quinazolin-4-yl)amino)piperidin-1-yl)butanamido)dodecanamido)-3,3-dimethylbutanoyl)-4-hydroxy-N-(4-(4-methylthiazol-5-yl)benzyl)pyrrolidine-2-carboxamide]
- G9a degradation, in words ([1]; 22Rv1 cells, 1 μM, 24 h, WB (Figure 3A)): potently induced degradation
- duration of G9a degradation effect ([1]; 22Rv1 cells, 3 μM): up to 48 h
- time at which G9a degradation was first observed ([1]; 22Rv1 cells, 3 μM): 4 h
- time to complete G9a degradation ([1]; 22Rv1 cells, 3 μM): around 24 h
- G9a degradation, in words ([1]; H1299 cells, 3 μM, 24 h, WB): degraded
- G9a degradation, in words ([1]; K562 cells, 3 μM, 24 h, WB): induced G9a and GLP degradation
- DC50 ([1]; read-out: half-maximal degradation concentration (DC50) for G9a, 22Rv1 cells, 24 h, WB): 274 ± 2 nM
- inhibition of G9a enzymatic activity [2]: similarly inhibited
- PRMT7 degradation [3]: cannot induce the degradation
- SET7/9 degradation [4]: cannot induce the degradation
- mRNA levels of GLP [5]: did not significantly alter

— publication PMC10925177 (bioRxiv, 2024)
